Experimental data from different studies.
Lines come from different studies, so protocols differ.
Effect on: cell growth or viability

Compound | cell line | method | time | measurement | value
Nc1cccc2c1C(=O)N(C1CCC(=O)NC1=O)C2=O (stereo not shown) | OCI-Ly10 | CCK-8 | 7 days | IC50 | 0.36 µM
c1ccc(-c2cc(CNc3cccc4cccnc34)on2)cc1 | DND41 | MTS | 72 h | IC50 | > 100 µM
CCOC(=O)c1c(-c2ccc(OC)cc2)oc2ccc(OCc3cn(Cc4ccccc4)nn3)c(CN3CCCCC3)c12 | J774.A1 | resazurin | 18 h | IC50 | 37.9 µM
C[C@H](Oc1nccc(-c2noc([C@@]3(C)CCCc4sc(N)c(C#N)c43)n2)n1)[C@@H]1CCCN1C | NCI-H727 |  | 5 days | EC50 | 0.271 µM
CCOc1ccc(C(=O)CC(SCc2ccc(Cl)cc2)C(=O)OC)cc1 (stereo not shown) | WM 266-4 | MTT | 48 h | EC50 | 21 µM
C[C@H](Oc1nccc(-c2noc3c2CCC[C@@]32CCCc3sc(N)c(C#N)c32)n1)[C@@H]1CCCN1C | NCI-H727 |  | 5 days | EC50 | 0.109 µM
C#CCOc1ccc2oc(-c3ccc(OC)cc3)c(C(=O)OCC)c2c1CN1CCCCC1 | J774.A1 | resazurin |  | IC50 | 8.2 µM
O=c1cc(OCc2cc(-c3ccccc3)no2)c2ccccc2o1 | DND41 | MTS | 72 h | IC50 | > 100 µM
C[C@H]1CN(C)CCN1c1nccc(-c2noc3c2CCC[C@@]32CCCc3sc(N)c(C#N)c32)n1 | NCI-H727 |  | 5 days | EC50 | 0.304 µM
O=c1cc(OCc2cc(-c3ccc(C(F)(F)F)cc3)no2)c2ccccc2o1 | DND41 | MTS | 72 h | IC50 | > 100 µM
Cc1nc(Nc2ncc(C(=O)Nc3c(C)cccc3Cl)s2)cc(N2CC[C@H](O)C2)n1 | JeKo-1 | ATP luminescence | 72 h | IC50 | > 10 µM
C[C@H]1CNCCCN1c1nccc(-c2noc3c2CCC[C@@]32CCCc3sc(N)c(C#N)c32)n1 | NCI-H727 |  | 5 days | EC50 | 0.399 µM
Clc1ccc(-c2cc(CNc3cccc4cccnc34)on2)c(Cl)c1 | DND41 | MTS | 72 h | IC50 | 53.9 µM
